Experimental data: ChEMBL document CHEMBL1649574, “Prevalence and characterization of heterogeneous vancomycin-intermediate Staphylococcus aureus isolates from 14 cities in China” (2009)
Values after ≈ are worked out from the molar mass of the structure shown.

Key:
Assay type in all cases: functional
Staphylococcus aureus [1] = assay: Antimicrobial activity against vancomycin-intermediate Staphylococcus aureus by agar dilution method
Outline: (§1)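 Agar-dilution MICs were measured on a subset of 200 blood MRSA isolates from China. Agents: oxacillin, rifampin, gentamicin, levofloxacin, erythromycin, vancomycin, teicoplanin, tigecycline, ceftobiprole and linezolid. Phenotype came from the PAP-AUC ratio of each isolate to S. aureus Mu3 (VSSA <0.9; hVISA 0.9 to 1.3; VISA ≥1.3), read on BHI agar with 0 to 8.0 mg/liter vancomycin after 48 h at 35°C.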

Staphylococcus aureus [2] = assay: Antimicrobial activity against heterogeneous vancomycin-intermediate Staphylococcus aureus by agar dilution method; outline: as §1
Staphylococcus aureus [3] = assay: Antimicrobial activity against heterogeneous vancomycin-susceptible Staphylococcus aureus assessed as susceptible isolates by agar dilution method
Outline: (§2)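 MICs by agar dilution for all 200 MRSA blood isolates (oxacillin, rifampin, gentamicin, levofloxacin, erythromycin, vancomycin, teicoplanin, tigecycline, ceftobiprole, linezolid). Isolates were grouped by PAP-AUC ratio against S. aureus Mu3: below 0.9 VSSA, 0.9 to 1.3 hVISA, 1.3 or more VISA.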

Staphylococcus aureus [4] = assay: Antimicrobial activity against SCCmec type IV vancomycin-intermediate Staphylococcus aureus isolate 06b41 by agar dilution method; outline: as §1
Staphylococcus aureus [5] = assay: Antimicrobial activity against SCCmec type III vancomycin-intermediate Staphylococcus aureus isolate b3k5923 by agar dilution method; outline: as §1
Staphylococcus aureus [6] = assay: Antimicrobial activity against SCCmec type III vancomycin-intermediate Staphylococcus aureus isolate b3k2345 by agar dilution method; outline: as §1
Staphylococcus aureus [7] = assay: Antimicrobial activity against SCCmec type III vancomycin-intermediate Staphylococcus aureus isolate zj07028 by agar dilution method; outline: as §1
Staphylococcus aureus [8] = assay: Antimicrobial activity against SCCmec type II vancomycin-intermediate Staphylococcus aureus isolate b2k4781 by agar dilution method; outline: as §1
Staphylococcus aureus [9] = assay: Antimicrobial activity against SCCmec type III vancomycin-intermediate Staphylococcus aureus isolate 15b52 by agar dilution method; outline: as §1
Staphylococcus aureus [10] = assay: Antimicrobial activity against vancomycin-susceptible Staphylococcus aureus assessed as growth inhibition at 0.125 times MIC; design: scale not given: the % may be the effect or the level left
Staphylococcus aureus [11] = assay: Antimicrobial activity against heterogeneous vancomycin-intermediate Staphylococcus aureus assessed as growth inhibition at 0.125 times MIC; design: scale not given: the % may be the effect or the level left
Staphylococcus aureus [12] = assay: Antimicrobial activity against SCCmec type II vancomycin-intermediate Staphylococcus aureus isolate 4sy39 by agar dilution method; outline: as §1
Staphylococcus aureus [13] = assay: Antimicrobial activity against SCCmec type II vancomycin-intermediate Staphylococcus aureus isolate 6zjsau7 by agar dilution method; outline: as §1
Staphylococcus aureus [14] = assay: Antimicrobial activity against heterogeneous vancomycin-intermediate Staphylococcus aureus assessed as growth inhibition at MIC; design: scale not given: the % may be the effect or the level left
Staphylococcus aureus [15] = assay: Antimicrobial activity against vancomycin-susceptible Staphylococcus aureus assessed as growth inhibition at 16 times MIC; design: scale not given: the % may be the effect or the level left
Staphylococcus aureus [16] = assay: Antimicrobial activity against SCCmec type III vancomycin-intermediate Staphylococcus aureus isolate b4k6307 by agar dilution method; outline: as §1
Staphylococcus aureus [17] = assay: Antimicrobial activity against SCCmec type III vancomycin-intermediate Staphylococcus aureus isolate 5zjsau3 by agar dilution method; outline: as §1
Staphylococcus aureus [18] = assay: Antimicrobial activity against SCCmec type III vancomycin-intermediate Staphylococcus aureus isolate b6k1642 by agar dilution method; outline: as §1
Staphylococcus aureus [19] = assay: Antimicrobial activity against SCCmec type III vancomycin-intermediate Staphylococcus aureus isolate b2k3421 by agar dilution method; outline: as §1
Staphylococcus aureus [20] = assay: Antimicrobial activity against heterogeneous vancomycin-intermediate Staphylococcus aureus assessed as growth inhibition at 4 times MIC; design: scale not given: the % may be the effect or the level left
Staphylococcus aureus [21] = assay: Antimicrobial activity against vancomycin-susceptible Staphylococcus aureus assessed as growth inhibition at 4 times MIC; design: scale not given: the % may be the effect or the level left
Staphylococcus aureus [22] = assay: Antimicrobial activity against heterogeneous vancomycin-intermediate Staphylococcus aureus assessed as growth inhibition at 0.25 times MIC; design: scale not given: the % may be the effect or the level left
Staphylococcus aureus [23] = assay: Antimicrobial activity against SCCmec type II vancomycin-intermediate Staphylococcus aureus isolate sh06024 by agar dilution method; outline: as §1
Staphylococcus aureus [24] = assay: Antimicrobial activity against heterogeneous vancomycin-susceptible Staphylococcus aureus assessed as intermediate isolates by agar dilution method
Staphylococcus aureus [25] = assay: Antimicrobial activity against SCCmec type III vancomycin-intermediate Staphylococcus aureus isolate b5k3529 by agar dilution method; outline: as §1
Staphylococcus aureus [26] = assay: Antimicrobial activity against vancomycin-susceptible Staphylococcus aureus assessed as growth inhibition at MIC; design: scale not given: the % may be the effect or the level left
Staphylococcus aureus [27] = assay: Antimicrobial activity against SCCmec type III vancomycin-intermediate Staphylococcus aureus isolate bd4768 by agar dilution method; outline: as §1
Staphylococcus aureus [28] = assay: Antimicrobial activity against SCCmec type III vancomycin-intermediate Staphylococcus aureus isolate xa07029 by agar dilution method; outline: as §1
Staphylococcus aureus [29] = assay: Antimicrobial activity against heterogeneous vancomycin-intermediate Staphylococcus aureus assessed as growth inhibition at 16 times MIC; design: scale not given: the % may be the effect or the level left
Staphylococcus aureus [30] = assay: Antimicrobial activity against SCCmec type III vancomycin-intermediate Staphylococcus aureus isolate gz07030 by agar dilution method; outline: as §1
Staphylococcus aureus [31] = assay: Antimicrobial activity against SCCmec type III vancomycin-intermediate Staphylococcus aureus isolate b5k3578 by agar dilution method; outline: as §1
Staphylococcus aureus [32] = assay: Antimicrobial activity against SCCmec type III vancomycin-intermediate Staphylococcus aureus isolate gz06040 by agar dilution method; outline: as §1
Staphylococcus aureus [33] = assay: Antimicrobial activity against heterogeneous vancomycin-intermediate Staphylococcus aureus assessed as growth inhibition at 0.5 times MIC; design: scale not given: the % may be the effect or the level left
Staphylococcus aureus [34] = assay: Antimicrobial activity against SCCmec type II vancomycin-intermediate Staphylococcus aureus isolate 4sy32 by agar dilution method; outline: as §1
Staphylococcus aureus [35] = assay: Antimicrobial activity against vancomycin-susceptible Staphylococcus aureus assessed as growth inhibition at 0.25 times MIC; design: scale not given: the % may be the effect or the level left
Staphylococcus aureus [36] = assay: Antimicrobial activity against heterogeneous vancomycin-intermediate Staphylococcus aureus assessed as growth inhibition at 2 times MIC; design: scale not given: the % may be the effect or the level left
Staphylococcus aureus [37] = assay: Antimicrobial activity against vancomycin-susceptible Staphylococcus aureus assessed as growth inhibition at 2 times MIC; design: scale not given: the % may be the effect or the level left
Staphylococcus aureus [38] = assay: Antimicrobial activity against SCCmec type III vancomycin-intermediate Staphylococcus aureus isolate gs07022 by agar dilution method; outline: as §1
Staphylococcus aureus [39] = assay: Antimicrobial activity against vancomycin-susceptible Staphylococcus aureus by agar dilution method; outline: as §1
Staphylococcus aureus [40] = assay: Antimicrobial activity against heterogeneous vancomycin-intermediate Staphylococcus aureus assessed as intermediate isolates by agar dilution method; outline: as §2
Staphylococcus aureus [41] = assay: Antimicrobial activity against SCCmec type III vancomycin-intermediate Staphylococcus aureus isolate b6k7974 by agar dilution method; outline: as §1
Staphylococcus aureus [42] = assay: Antimicrobial activity against heterogeneous vancomycin-intermediate Staphylococcus aureus assessed as susceptible isolates by agar dilution method; outline: as §2
Staphylococcus aureus [43] = assay: Antimicrobial activity against vancomycin-susceptible Staphylococcus aureus assessed as growth inhibition at 0.5 times MIC; design: scale not given: the % may be the effect or the level left
Staphylococcus aureus [44] = assay: Antimicrobial activity against SCCmec type II vancomycin-intermediate Staphylococcus aureus isolate 07b63 by agar dilution method; outline: as §1
Staphylococcus aureus [45] = assay: Antimicrobial activity against SCCmec type III vancomycin-intermediate Staphylococcus aureus isolate 13b16 by agar dilution method; outline: as §1
Staphylococcus aureus [46] = assay: Antimicrobial activity against SCCmec type III vancomycin-intermediate Staphylococcus aureus isolate sh07043 by agar dilution method; outline: as §1
Staphylococcus aureus [47] = assay: Antimicrobial activity against SCCmec type III vancomycin-intermediate Staphylococcus aureus isolate gz06051 by agar dilution method; outline: as §1
Staphylococcus aureus [48] = assay: Antimicrobial activity against SCCmec type III vancomycin-intermediate Staphylococcus aureus isolate 11b091 by agar dilution method; outline: as §1

CC(=O)NC[C@H]1CN(c2ccc(N3CCOCC3)c(F)c2)C(=O)O1 [LINEZOLID]
MIC (Staphylococcus aureus [1]): 1 µg/mL (≈ 2.96 µM) | MIC50 (Staphylococcus aureus [2]): 1 µg/mL (≈ 2.96 µM) | MIC90 (Staphylococcus aureus [2]): 2 µg/mL (≈ 5.93 µM) | Activity (Staphylococcus aureus [3]): 100% | MIC (Staphylococcus aureus [4]): 1 µg/mL (≈ 2.96 µM) | MIC (Staphylococcus aureus [5]): 0.5 µg/mL (≈ 1.48 µM) | MIC (Staphylococcus aureus [6]): 0.5 µg/mL (≈ 1.48 µM) | MIC (Staphylococcus aureus [7]): 1 µg/mL (≈ 2.96 µM) | MIC (Staphylococcus aureus [8]): 0.5 µg/mL (≈ 1.48 µM) | MIC (Staphylococcus aureus [9]): 0.5 µg/mL (≈ 1.48 µM) | Activity (Staphylococcus aureus [10]): 0.58% | Activity (Staphylococcus aureus [11]): 0% | MIC (Staphylococcus aureus [12]): 1 µg/mL (≈ 2.96 µM) | MIC (Staphylococcus aureus [13]): 1 µg/mL (≈ 2.96 µM) | Activity (Staphylococcus aureus [14]): 85.2% | Activity (Staphylococcus aureus [15]): 100% | MIC (Staphylococcus aureus [16]): 0.5 µg/mL (≈ 1.48 µM) | MIC (Staphylococcus aureus [17]): 1 µg/mL (≈ 2.96 µM) | MIC (Staphylococcus aureus [18]): 1 µg/mL (≈ 2.96 µM) | MIC (Staphylococcus aureus [19]): 0.5 µg/mL (≈ 1.48 µM) | Activity (Staphylococcus aureus [20]): 100% | Activity (Staphylococcus aureus [21]): 100% | Activity (Staphylococcus aureus [22]): 0% | MIC (Staphylococcus aureus [23]): 0.5 µg/mL (≈ 1.48 µM) | Activity (Staphylococcus aureus [24]): 0% | MIC (Staphylococcus aureus [25]): 0.5 µg/mL (≈ 1.48 µM) | Activity (Staphylococcus aureus [26]): 82.7% | MIC (Staphylococcus aureus [27]): 1 µg/mL (≈ 2.96 µM) | MIC (Staphylococcus aureus [28]): 1 µg/mL (≈ 2.96 µM) | Activity (Staphylococcus aureus [29]): 100% | MIC (Staphylococcus aureus [30]): 1 µg/mL (≈ 2.96 µM) | MIC (Staphylococcus aureus [31]): 0.5 µg/mL (≈ 1.48 µM) | MIC (Staphylococcus aureus [32]): 1 µg/mL (≈ 2.96 µM) | Activity (Staphylococcus aureus [33]): 33.3% | MIC (Staphylococcus aureus [34]): 1 µg/mL (≈ 2.96 µM) | Activity (Staphylococcus aureus [35]): 1.16% | Activity (Staphylococcus aureus [36]): 100% | Activity (Staphylococcus aureus [37]): 100% | MIC (Staphylococcus aureus [38]): 1 µg/mL (≈ 2.96 µM) | MIC50 (Staphylococcus aureus [39]): 1 µg/mL (≈ 2.96 µM) | MIC90 (Staphylococcus aureus [39]): 2 µg/mL (≈ 5.93 µM) | Activity (Staphylococcus aureus [40]): 0% | MIC (Staphylococcus aureus [41]): 1 µg/mL (≈ 2.96 µM) | Activity (Staphylococcus aureus [42]): 100% | Activity (Staphylococcus aureus [43]): 31.2% | MIC (Staphylococcus aureus [44]): 1 µg/mL (≈ 2.96 µM)

Cc1onc(-c2ccccc2)c1C(=O)N[C@@H]1C(=O)N2[C@@H]1SC(C)(C)[C@@H]2C(=O)O [OXACILLIN]
MIC (Staphylococcus aureus [4]): 8 µg/mL (≈ 19.9 µM) | MIC (Staphylococcus aureus [5]): > 64 µg/mL | MIC (Staphylococcus aureus [6]): > 64 µg/mL | MIC (Staphylococcus aureus [7]): > 64 µg/mL | MIC (Staphylococcus aureus [8]): > 64 µg/mL | MIC (Staphylococcus aureus [9]): > 64 µg/mL | MIC (Staphylococcus aureus [12]): 256 µg/mL (≈ 638 µM) | MIC (Staphylococcus aureus [13]): > 64 µg/mL | MIC (Staphylococcus aureus [45]): > 64 µg/mL | MIC (Staphylococcus aureus [16]): > 64 µg/mL | MIC (Staphylococcus aureus [17]): > 64 µg/mL | MIC (Staphylococcus aureus [18]): > 64 µg/mL | MIC (Staphylococcus aureus [19]): > 64 µg/mL | MIC (Staphylococcus aureus [46]): > 64 µg/mL | MIC (Staphylococcus aureus [23]): > 64 µg/mL | MIC (Staphylococcus aureus [25]): > 64 µg/mL | MIC (Staphylococcus aureus [27]): > 64 µg/mL | MIC (Staphylococcus aureus [28]): > 64 µg/mL | MIC (Staphylococcus aureus [30]): > 64 µg/mL | MIC (Staphylococcus aureus [31]): > 64 µg/mL | MIC (Staphylococcus aureus [32]): 32 µg/mL (≈ 79.7 µM) | MIC (Staphylococcus aureus [34]): 256 µg/mL (≈ 638 µM) | MIC (Staphylococcus aureus [38]): 8 µg/mL (≈ 19.9 µM) | MIC (Staphylococcus aureus [41]): > 64 µg/mL | MIC (Staphylococcus aureus [47]): > 64 µg/mL | MIC (Staphylococcus aureus [48]): > 64 µg/mL | MIC (Staphylococcus aureus [44]): > 64 µg/mL
